How the values were obtained:
Raji [1] = assay: Inhibition of TPA-induced Epstein-Barr virus early antigen in Raji cells at 100 mol ratio/TPA relative to control; values are per cent of control; details: human gammaherpesvirus 4
Raji [2] = assay: Inhibition of TPA-induced Epstein-Barr virus early antigen in Raji cells at 1000 mol ratio/TPA relative to control; values are per cent of control; details: human gammaherpesvirus 4
[3] = Cytotoxicity against human Raji cells assessed as cell viability at 1000 mol ratio/TPA relative to control; assay type: cell-based; details: read-out: Activity
How it was run: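 Raji cells stimulated with TPA at 32 pmol (20 ng), taken as 100% positive control. Test compound added at mol ratio to TPA of 1000, 500, 100 or 10 (1000:1 = 32 nmol). EBV-EA induction expressed as % of positive control; Raji cell viability recorded as % at the 1000 ratio. IC50 as mol ratio to TPA inhibiting 50% of control.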

Raji [4] = assay: Inhibition of TPA-induced Epstein-Barr virus early antigen in Raji cells at 500 mol ratio/TPA relative to control; values are per cent of control; details: human gammaherpesvirus 4
Raji [5] = assay: Inhibition of TPA-induced Epstein-Barr virus early antigen in Raji cells at 10 mol ratio/TPA relative to control; values are per cent of control; details: human gammaherpesvirus 4
[6] = Scavenging activity against NO generation in NOR1-induced cell culture; assay type: functional
How it was run: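 Cultured-cell screen for scavenging of NO released by the NO donor NOR 1. Activity expressed as inhibitory ratio (IR) against NOR 1 action, with glycyrrhizin and carboxy-PTIO as reference compounds.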

Mus musculus [7] = species: Mus musculus; assay: Inhibition of DMBA-induced carcinogenesis in mouse assessed as number of papillomas per mouse after 10 weeks; assay type: functional
How it was run: (§1)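 Mouse skin two-stage model, DMBA initiation and TPA promotion. Promotion with TPA 1.7 nmol; treated groups received 85 nmol test compound with each TPA application. Read-outs were % of mice bearing papillomas and mean papillomas per mouse, scored at 10 and 20 weeks. Papilloma numbers compared by Student's t-test.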

Mus musculus [8] = species: Mus musculus; assay: Inhibition of DMBA-induced carcinogenesis in mouse assessed as reduction in papilloma bearing mouse after 10 weeks; assay type: functional; parameters: scale not given: the % may be the effect or the level left
How it was run: as §1

Mus musculus [9] = species: Mus musculus; assay: Inhibition of DMBA-induced carcinogenesis in mouse assessed as reduction in papilloma bearing mouse after 20 weeks; assay type: functional; parameters: scale not given: the % may be the effect or the level left
How it was run: as §1

Mus musculus [10] = species: Mus musculus; assay: Inhibition of DMBA-induced carcinogenesis in mouse assessed as number of papillomas per mouse after 20 weeks; assay type: functional
How it was run: as §1

Compound | level, % of control (Raji [1]) | level, % of control (Raji [2]) | viability at 1000 mol ratio/TPA [3] | level, % of control (Raji [4]) | level, % of control (Raji [5]) | inhibitory ratio (IR) against NOR 1 action [6] | Activity (Mus musculus [7]) | Activity (Mus musculus [8]) | Activity (Mus musculus [9]) | Activity (Mus musculus [10])
C=C(C)/C=C/C[C@@H](C)[C@H]1CC[C@@]2(C)[C@@H]3C=C[C@@]45OC(=O)[C@]3(CC[C@]12C)[C@@H]4CC[C@H](O[C@@H]1O[C@H](CO)[C@@H](O)[C@H](O)[C@H]1O)C5(C)C [CHARANTOSIDE VII] | 75.1% | 9.9% | 70% | 28.1% | 100% | – | – | – | – | –
COC1O[C@]23C=C[C@@H]4[C@@]1(CC[C@]1(C)[C@@H]([C@H](C)C/C=C/C(C)(C)O)CC[C@@]41C)[C@@H]2CC[C@H](O)C3(C)C (some centres undefined) | 72.5% | 0% | 70% | 27.6% | 94.5% | 1.9 | – | – | – | –
COC1O[C@]23C=C[C@@H]4[C@@]1(CC[C@]1(C)[C@@H]([C@H](C)C/C=C/C(C)(C)OC)CC[C@@]41C)[C@@H]2CC[C@H](O[C@@H]1O[C@H](CO)[C@@H](O)[C@H](O)[C@H]1O)C3(C)C (some centres undefined) [GOYAGLYCOSIDE C] | 80% | 13.5% | 70% | 33.7% | 100% | – | – | – | – | –
C=C(C)/C=C/C[C@@H](C)[C@H]1CC[C@@]2(C)[C@@H]3[C@@H](OC)C=C4[C@@H](CC[C@H](O)C4(C)C)[C@]3(C=O)CC[C@]12C | 75.4% | 0% | 70% | 22.5% | 95.3% | 1.6 | – | – | – | –
CC1=C(/C=C/C(C)=C/C=C/C(C)=C/C=C/C=C(C)/C=C/C=C(C)/C=C/C2=C(C)CCCC2(C)C)C(C)(C)CCC1 | 82.1% | 8.6% | – | 34.2% | 100% | – | – | – | – | –
CC1(C)N([O])C(c2ccc(C(=O)O)cc2)=[N+]([O-])C1(C)C | – | – | – | – | – | 8 | – | – | – | –
C=C(C)/C=C/C[C@@H](C)[C@H]1CC[C@@]2(C)[C@@H]3C=C[C@@]45O[C@@H](OC)[C@]3(CC[C@]12C)[C@@H]4CC[C@H](O[C@@H]1O[C@H](CO)[C@@H](O)[C@H](O)[C@H]1O)C5(C)C [CHARANTOSIDE I] | 81.1% | 12.6% | 70% | 35.4% | 100% | – | – | – | – | –
CO[C@@H](C=C(C)C)C[C@@H](C)[C@H]1CC[C@@]2(C)[C@@H]3C=C[C@@]45OC[C@]3(CC[C@]12C)[C@@H]4CC[C@H](O[C@@H]1O[C@H](CO)[C@@H](O)[C@H](O)[C@H]1O)C5(C)C [CHARANTOSIDE V] | 77% | 10.5% | 70% | 30.6% | 100% | – | – | – | – | –
CO[C@@H]1O[C@]23C=C[C@@H]4[C@@]1(CC[C@]1(C)[C@@H]([C@H](C)C[C@H](C=C(C)C)OC)CC[C@@]41C)[C@@H]2CC[C@H](O[C@@H]1O[C@H](CO)[C@@H](O)[C@@H](O)[C@H]1O)C3(C)C [CHARANTOSIDE II] | 82.1% | 12.3% | 70% | 35% | 100% | – | – | – | – | –
CO[C@H](C=C(C)C)C[C@@H](C)[C@H]1CC[C@@]2(C)[C@@H]3C=C[C@@]45OC[C@]3(CC[C@]12C)[C@@H]4CC[C@H](O[C@@H]1O[C@H](CO)[C@@H](O)[C@@H](O)[C@H]1O)C5(C)C [CHARANTOSIDE VI] | 82% | 12.7% | 70% | 35.9% | 100% | – | – | – | – | –
CC1(C)[C@@H](O[C@H]2O[C@H](C(=O)O)[C@@H](O)[C@H](O)[C@H]2O[C@@H]2O[C@H](C(=O)O)[C@@H](O)[C@H](O)[C@H]2O)CC[C@]2(C)[C@H]3C(=O)C=C4[C@@H]5C[C@@](C)(C(=O)O)CC[C@]5(C)CC[C@@]4(C)[C@]3(C)CC[C@@H]12 [GLYCYRRHIZIN] | 83.3% | 27.4% | > 80% | 63.3% | 100% | 2.2 | – | – | – | –
CO[C@H](C=C(C)C)C[C@@H](C)[C@H]1CC[C@@]2(C)[C@@H]3[C@@H](OC)C=C4[C@@H](CC[C@H](O[C@@H]5O[C@H](CO)[C@@H](O)[C@H](O)[C@H]5O)C4(C)C)[C@]3(C)CC[C@]12C [KARAVILOSIDE I] | 83.7% | 16.1% | 70% | 39.2% | 100% | – | – | – | – | –
C=C(C)/C=C/C[C@@H](C)[C@H]1CC[C@@]2(C)[C@@H]3C=C[C@@]45O[C@@H](OC)[C@]3(CC[C@]12C)[C@@H]4CC[C@H](O)C5(C)C | 60.2% | 0% | 70% | 18.5% | 82.7% | 2 | 1.7 | 33% | 80% | 4
C=C(C)/C=C/C[C@@H](C)[C@H]1CC[C@@]2(C)[C@@H]3C=C[C@@]45OC[C@]3(CC[C@]12C)[C@@H]4CC[C@H](O[C@@H]1O[C@H](CO)[C@@H](O)[C@@H](O)[C@H]1O)C5(C)C [CHARANTOSIDE IV] | 81.1% | 12.1% | 70% | 35% | 100% | – | – | – | – | –
COC1O[C@]23C=C[C@@H]4[C@@]1(CC[C@]1(C)[C@@H]([C@H](C)C/C=C/C(C)(C)OC)CC[C@@]41C)[C@@H]2CC[C@H](O[C@@H]1O[C@H](CO)[C@@H](O)[C@@H](O)[C@H]1O)C3(C)C (some centres undefined) [GOYAGLYCOSIDE D] | 80.3% | 11.2% | 70% | 34.2% | 100% | – | – | – | – | –
C=C(C)/C=C/C[C@@H](C)[C@H]1CC[C@@]2(C)[C@@H]3C=C[C@@]45OC[C@]3(CC[C@]12C)[C@@H]4CC[C@H](O[C@@H]1O[C@H](CO)[C@@H](O)[C@H](O)[C@H]1O)C5(C)C [CHARANTOSIDE III] | 82.1% | 12.9% | 70% | 36% | 100% | – | – | – | – | –
COC(C)(C)/C=C/C[C@@H](C)[C@H]1CC[C@@]2(C)[C@@H]3C=C[C@@]45OC[C@]3(CC[C@]12C)[C@@H]4CC[C@H](O[C@@H]1O[C@H](CO)[C@@H](O)[C@H](O)[C@H]1O)C5(C)C [MOMORDICOSIDE F1] | 78.1% | 11.3% | 70% | 31.5% | 100% | – | – | – | – | –
C[C@H](C/C=C/C(C)(C)O)[C@H]1CC[C@@]2(C)[C@@H]3C=C[C@@]45OC[C@]3(CC[C@]12C)[C@@H]4CC[C@H](O[C@@H]1O[C@H](CO)[C@@H](O)[C@@H](O)[C@H]1O)C5(C)C [MOMORDICOSIDE F2] | 76.9% | 9.1% | 70% | 29.7% | 100% | – | – | – | – | –
COc1cc(/C=C/C(=O)CC(=O)/C=C/c2ccc(O)c(OC)c2)ccc1O [CURCUMIN] | 81.8% | 0% | 70% | 22.8% | 100% | – | – | – | – | –
CO[C@H]1C=C2[C@@H](CC[C@H](O)C2(C)C)[C@]2(C=O)CC[C@]3(C)[C@@H]([C@H](C)C/C=C/C(C)(C)OC)CC[C@@]3(C)[C@H]12 | 77.5% | 0% | 70% | 33.7% | 97.3% | 1.5 | – | – | – | –
CO[C@H]1C=C2[C@@H](CC[C@H](O[C@@H]3O[C@H](CO)[C@@H](O)[C@H](O)[C@H]3O)C2(C)C)[C@]2(C=O)CC[C@]3(C)[C@@H]([C@H](C)C/C=C/C(C)(C)OC)CC[C@@]3(C)[C@H]12 [CHARANTOSIDE VIII] | 82.5% | 15.3% | 70% | 38.5% | 100% | – | – | – | – | –
